Results gathered from unrelated publications.
Compare with care: the assays were run in different laboratories. pIC50: −log10 of the molar value.
Cell line: CAKI-1
Read-out: cell growth or viability

| Structure (SMILES) | technique | concentration | time | quantity | value |
| --- | --- | --- | --- | --- | --- |
| COc1ccc(C(=O)/C=C/c2cc3c(cc2Br)OCO3)cc1S(N)(=O)=O | SRB | – | 48 h | GI50 | 4600 nM |
| [Cl-].[Cl-].[Ti+4].c1cc[cH-]c1.c1cc[cH-]c1 | XTT | – | 24 h | pIC50 | < 3.70 |
| CC(C)C[C@H](NC(=O)[C@H](Cc1ccccc1)NC(=O)c1cnccn1)B(O)O | ATP luminescence | – | – | pIC50 | 8.00 |
| COc1ccc(C(=O)/C=C/c2cccc(Cl)c2Cl)cc1S(N)(=O)=O | SRB | 10 µM | – | inhibition | 106% |
| CC(=O)OC[C@H]1O[C@@H]([S-])[C@H](OC(C)=O)[C@@H](OC(C)=O)[C@@H]1OC(C)=O.CCP(CC)CC.[Au+] | resazurin | – | – | pIC50 | 5.64 |
| COc1ccc(-c2ccc(-c3ccc(C(=N)N)nc3)s2)cc1 | – | – | – | GI50 | 1640 nM |
| O=C1Nc2ccccc2C1=NNc1nnc2n1N=C(c1ccccc1)CS2 | SRB | 10 µM | – | inhibition | 21% |
| S=C([S][Au-][P+](CCCCCC[P+]([Au-][S]C(=S)n1cccn1)(c1ccccc1)c1ccccc1)(c1ccccc1)c1ccccc1)n1cccn1 | – | – | – | GI50 | 7150 nM |
| COc1ccc(-c2ccc(-c3ccc(C(=N)N)nc3)s2)cc1Cl | – | – | – | GI50 | 1740 nM |
| Cc1cc(C)n(C(=S)[S][Au][PH](CCCCCC[PH]([Au][S]C(=S)n2nc(C)cc2C)(c2ccccc2)c2ccccc2)(c2ccccc2)c2ccccc2)n1 | – | – | – | GI50 | 2160 nM |
| COc1cc(Nc2nccc(-c3cnn4nc(OC)ccc34)n2)cc(C(F)(F)F)c1 | ATP luminescence | – | – | pIC50 | 6.51 |
